Measurements: ChEMBL document CHEMBL3797186, “Single Residue Substitutions That Confer Voltage-Gated Sodium Ion Channel Subtype Selectivity in the NaV1.7 Inhibitory Peptide GpTx-1” (J Med Chem, 2016)
Positions of bridges follow the written chain, without caps; N, C: chain ends. Non-standard residues stand in square brackets, D forms with d. Residues, ends and D or L forms follow the SMILES beside them. 1Nal = N[C@@H](Cc1cccc2ccccc12)C(=O)O

Columns and labels:
[1] = target: Sodium channel protein type 5 subunit alpha (Homo sapiens, UniProt Q14524); assay: Inhibition of human Nav1.5 expressed in HEK293 cells assessed as inward peak current by ion-works quattro patch clamp electrophysiology method; format: cell-based
Procedure, shortened: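 Stable HEK293 line expressing human NaV1.5, recorded by population patch clamp on the IonWorks Quattro.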

[2] = target: Sodium channel protein type 9 subunit alpha (Homo sapiens, UniProt Q15858); assay: Inhibition of human Nav1.7 expressed in HEK293 cells assessed as inward peak current by ion-works quattro patch clamp electrophysiology method; format: cell-based
Sequence of Sodium channel protein type 9 subunit alpha (Q15858 whole entry): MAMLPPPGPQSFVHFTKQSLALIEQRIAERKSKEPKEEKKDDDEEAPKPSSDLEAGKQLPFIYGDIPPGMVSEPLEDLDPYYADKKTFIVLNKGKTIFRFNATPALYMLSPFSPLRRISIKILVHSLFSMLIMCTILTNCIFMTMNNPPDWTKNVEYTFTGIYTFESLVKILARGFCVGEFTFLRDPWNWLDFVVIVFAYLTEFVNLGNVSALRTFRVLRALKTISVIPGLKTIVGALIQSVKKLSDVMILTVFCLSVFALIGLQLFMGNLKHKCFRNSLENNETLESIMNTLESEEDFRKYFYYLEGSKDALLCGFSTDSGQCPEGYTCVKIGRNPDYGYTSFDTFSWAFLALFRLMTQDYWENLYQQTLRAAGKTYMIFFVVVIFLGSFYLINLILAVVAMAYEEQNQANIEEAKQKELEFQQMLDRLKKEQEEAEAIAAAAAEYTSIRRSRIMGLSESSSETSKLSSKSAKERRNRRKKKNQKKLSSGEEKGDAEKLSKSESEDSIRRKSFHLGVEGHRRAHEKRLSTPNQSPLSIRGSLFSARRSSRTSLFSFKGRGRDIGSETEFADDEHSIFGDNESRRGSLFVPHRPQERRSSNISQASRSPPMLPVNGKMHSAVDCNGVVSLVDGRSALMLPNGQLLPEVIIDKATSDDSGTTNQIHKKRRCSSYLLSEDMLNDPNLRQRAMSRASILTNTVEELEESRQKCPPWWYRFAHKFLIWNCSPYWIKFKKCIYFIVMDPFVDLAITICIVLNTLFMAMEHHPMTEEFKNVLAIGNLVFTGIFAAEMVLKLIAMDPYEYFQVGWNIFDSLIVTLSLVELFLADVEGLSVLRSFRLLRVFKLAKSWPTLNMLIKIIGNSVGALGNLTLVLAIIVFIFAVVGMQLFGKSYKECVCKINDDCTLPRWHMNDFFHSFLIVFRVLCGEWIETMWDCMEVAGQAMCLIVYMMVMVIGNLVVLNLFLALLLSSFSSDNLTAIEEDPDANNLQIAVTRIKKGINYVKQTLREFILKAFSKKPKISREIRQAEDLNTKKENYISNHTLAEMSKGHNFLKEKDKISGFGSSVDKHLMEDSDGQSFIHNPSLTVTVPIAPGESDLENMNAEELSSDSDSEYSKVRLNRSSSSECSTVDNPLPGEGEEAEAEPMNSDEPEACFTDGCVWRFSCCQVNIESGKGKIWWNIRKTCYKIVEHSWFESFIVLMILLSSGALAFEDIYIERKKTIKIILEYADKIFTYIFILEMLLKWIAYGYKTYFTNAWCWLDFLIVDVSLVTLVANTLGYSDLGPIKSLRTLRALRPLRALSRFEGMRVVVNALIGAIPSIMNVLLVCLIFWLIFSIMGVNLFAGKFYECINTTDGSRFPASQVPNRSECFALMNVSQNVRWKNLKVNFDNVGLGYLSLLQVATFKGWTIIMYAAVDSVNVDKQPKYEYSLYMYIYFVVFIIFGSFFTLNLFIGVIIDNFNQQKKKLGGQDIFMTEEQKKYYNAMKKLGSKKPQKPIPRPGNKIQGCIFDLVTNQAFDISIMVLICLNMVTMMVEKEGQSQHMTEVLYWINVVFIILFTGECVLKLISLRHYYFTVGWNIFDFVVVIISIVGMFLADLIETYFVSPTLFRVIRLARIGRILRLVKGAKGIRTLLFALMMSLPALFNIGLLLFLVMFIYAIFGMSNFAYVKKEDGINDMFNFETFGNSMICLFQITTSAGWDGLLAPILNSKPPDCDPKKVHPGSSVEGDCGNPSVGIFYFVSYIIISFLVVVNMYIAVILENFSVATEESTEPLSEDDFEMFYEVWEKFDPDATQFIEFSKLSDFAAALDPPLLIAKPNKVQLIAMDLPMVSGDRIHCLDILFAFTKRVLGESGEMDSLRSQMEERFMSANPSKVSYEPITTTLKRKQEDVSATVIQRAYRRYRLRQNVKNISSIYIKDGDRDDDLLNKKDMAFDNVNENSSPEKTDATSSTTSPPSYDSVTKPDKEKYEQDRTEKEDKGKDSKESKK

Sequence of Sodium channel protein type 5 subunit alpha (Q14524 whole entry): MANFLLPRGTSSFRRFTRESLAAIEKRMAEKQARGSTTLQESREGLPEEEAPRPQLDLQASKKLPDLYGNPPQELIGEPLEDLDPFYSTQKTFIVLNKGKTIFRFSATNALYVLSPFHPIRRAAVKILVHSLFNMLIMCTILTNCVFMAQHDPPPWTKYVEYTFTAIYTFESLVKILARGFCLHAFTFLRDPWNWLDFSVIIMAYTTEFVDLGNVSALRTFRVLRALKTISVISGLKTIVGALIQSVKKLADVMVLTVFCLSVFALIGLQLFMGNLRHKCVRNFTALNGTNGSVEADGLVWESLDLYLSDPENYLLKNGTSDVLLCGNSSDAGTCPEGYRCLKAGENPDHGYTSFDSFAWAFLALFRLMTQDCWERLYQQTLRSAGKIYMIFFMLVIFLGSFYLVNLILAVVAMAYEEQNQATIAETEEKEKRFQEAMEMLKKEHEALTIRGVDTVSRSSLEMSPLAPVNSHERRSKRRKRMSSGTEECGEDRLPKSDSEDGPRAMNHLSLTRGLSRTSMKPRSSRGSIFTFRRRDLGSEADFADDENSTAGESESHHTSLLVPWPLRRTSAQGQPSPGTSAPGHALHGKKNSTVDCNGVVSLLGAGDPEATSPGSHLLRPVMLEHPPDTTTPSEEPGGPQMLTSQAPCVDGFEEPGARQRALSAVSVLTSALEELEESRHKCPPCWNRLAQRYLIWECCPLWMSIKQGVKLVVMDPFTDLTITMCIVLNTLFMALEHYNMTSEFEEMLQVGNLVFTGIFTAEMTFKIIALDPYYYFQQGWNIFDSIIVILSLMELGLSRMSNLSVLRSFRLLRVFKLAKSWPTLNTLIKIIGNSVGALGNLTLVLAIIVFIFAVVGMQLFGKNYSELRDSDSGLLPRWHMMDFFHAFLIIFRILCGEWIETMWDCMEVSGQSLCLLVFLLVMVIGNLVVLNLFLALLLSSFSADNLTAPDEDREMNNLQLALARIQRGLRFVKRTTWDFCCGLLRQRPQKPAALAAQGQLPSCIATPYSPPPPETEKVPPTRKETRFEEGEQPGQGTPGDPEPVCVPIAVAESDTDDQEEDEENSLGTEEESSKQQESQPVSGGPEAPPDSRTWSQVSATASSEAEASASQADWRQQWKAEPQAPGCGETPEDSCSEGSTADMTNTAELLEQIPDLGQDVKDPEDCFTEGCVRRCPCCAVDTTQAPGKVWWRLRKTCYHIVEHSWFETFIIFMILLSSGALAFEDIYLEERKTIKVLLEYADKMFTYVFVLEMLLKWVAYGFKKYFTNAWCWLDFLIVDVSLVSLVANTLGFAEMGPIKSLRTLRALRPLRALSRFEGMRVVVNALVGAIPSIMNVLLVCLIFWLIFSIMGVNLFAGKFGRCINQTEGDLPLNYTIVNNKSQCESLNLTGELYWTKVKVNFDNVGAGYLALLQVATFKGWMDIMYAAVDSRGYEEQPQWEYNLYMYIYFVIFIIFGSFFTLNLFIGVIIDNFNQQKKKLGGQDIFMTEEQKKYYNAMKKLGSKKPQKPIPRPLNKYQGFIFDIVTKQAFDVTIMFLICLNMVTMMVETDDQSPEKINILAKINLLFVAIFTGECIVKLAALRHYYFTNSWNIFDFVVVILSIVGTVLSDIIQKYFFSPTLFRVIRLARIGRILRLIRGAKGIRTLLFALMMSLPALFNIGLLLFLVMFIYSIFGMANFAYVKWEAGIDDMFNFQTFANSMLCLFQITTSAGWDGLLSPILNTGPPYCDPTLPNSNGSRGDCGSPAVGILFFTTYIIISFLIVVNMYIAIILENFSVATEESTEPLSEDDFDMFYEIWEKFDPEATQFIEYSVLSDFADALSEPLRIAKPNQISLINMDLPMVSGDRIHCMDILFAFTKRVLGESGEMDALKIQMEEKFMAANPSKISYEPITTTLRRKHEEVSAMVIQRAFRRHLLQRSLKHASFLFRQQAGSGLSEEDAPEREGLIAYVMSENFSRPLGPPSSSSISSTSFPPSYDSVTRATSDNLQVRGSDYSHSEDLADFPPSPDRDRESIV

Row | Compound | IC50 [1] | IC50 [2]
1 | CC[C@H](C)[C@@H]1NC(=O)[C@@H]2CSSC[C@@H]3NC(=O)[C@H](C(C)C)NC(=O)[C@H](CC(C)C)NC(=O)[C@H](CC(N)=O)NC(=O)[C@@H]4CCCN4C(=O)[C@H](CCCNC(=N)N)NC(=O)[C@H](CSSC[C@H](NC(=O)[C@@H](N)CC(=O)O)C(=O)N[C@@H](CC(C)C)C(=O)NCC(=O)N[C@@H](Cc4ccccc4)C(=O)N[C@@H](CCSC)C(=O)N[C@@H](CCCNC(=N)N)C(=O)N[C@@H](CCCCN)C(=O)N2)NC(=O)[C@H](CSSC[C@@H](C(=O)N[C@@H](CCCCN)C(=O)N[C@@H](Cc2ccc(O)cc2)C(=O)N[C@H](C(=O)N[C@@H](Cc2ccccc2)C(N)=O)C(C)C)NC(=O)[C@H](Cc2c[nH]c4ccccc24)NC(=O)[C@H](CCCCN)NC(=O)[C@H](Cc2cnc[nH]2)NC(=O)[C@H](CCCCN)NC(=O)[C@H](CCCNC(=N)N)NC(=O)[C@H](CO)NC3=O)NC(=O)[C@H](CCCCN)NC(=O)[C@H](CC(=O)O)NC(=O)[C@H](CC(N)=O)NC(=O)[C@H](CC(=O)O)NC(=O)[C@@H]2CCCN2C1=O (H-DCLGFMRKCIPDNDKCCRPNLVCSRKHKWCKYVF-NH2; disulfide 2-17, 9-23, 16-30) | > 5000 nM | 40 nM
2 | CC[C@H](C)[C@@H]1NC(=O)[C@@H]2CSSC[C@@H]3NC(=O)[C@H](C(C)C)NC(=O)[C@H](CC(C)C)NC(=O)[C@H](CC(N)=O)NC(=O)[C@@H]4CCCN4C(=O)[C@H](CCCNC(=N)N)NC(=O)[C@H](CSSC[C@H](NC(=O)[C@@H](N)CC(=O)O)C(=O)N[C@@H](CC(C)C)C(=O)NCC(=O)N[C@@H](Cc4ccccc4)C(=O)N[C@@H](CCSC)C(=O)N[C@@H](CCCNC(=N)N)C(=O)N[C@@H](CCCCN)C(=O)N2)NC(=O)[C@H](CSSC[C@@H](C(=O)N[C@@H](CCCCN)C(=O)N[C@@H](Cc2ccc(O)cc2)C(=O)N[C@@H](Cc2cccc4ccccc24)C(=O)N[C@@H](Cc2ccccc2)C(N)=O)NC(=O)[C@H](Cc2c[nH]c4ccccc24)NC(=O)[C@H](CCCCN)NC(=O)[C@H](Cc2cnc[nH]2)NC(=O)[C@H]([C@@H](C)O)NC(=O)[C@H](CCCNC(=N)N)NC(=O)[C@H](CO)NC3=O)NC(=O)[C@H](CCCCN)NC(=O)[C@H](CC(=O)O)NC(=O)[C@H](CC(N)=O)NC(=O)[C@H](CC(=O)O)NC(=O)[C@@H]2CCCN2C1=O (H-DCLGFMRKCIPDNDKCCRPNLVCSRTHKWCKY[1Nal]F-NH2; disulfide 2-17, 9-23, 16-30) | > 5000 nM | 70 nM
3 | CC[C@H](C)[C@@H]1NC(=O)[C@@H]2CSSC[C@@H]3NC(=O)[C@H](C(C)C)NC(=O)[C@H](CC(C)C)NC(=O)[C@H](CC(N)=O)NC(=O)[C@@H]4CCCN4C(=O)[C@H](CCCNC(=N)N)NC(=O)[C@H](CSSC[C@H](NC(=O)[C@@H](N)CC(=O)O)C(=O)N[C@@H](CC(C)C)C(=O)NCC(=O)N[C@@H](Cc4ccccc4)C(=O)N[C@@H](CCSC)C(=O)N[C@@H](CCCNC(=N)N)C(=O)N[C@@H](CCCCN)C(=O)N2)NC(=O)[C@H](CSSC[C@@H](C(=O)N[C@@H](CCCCN)C(=O)N[C@@H](Cc2ccc(O)cc2)C(=O)N[C@H](C(=O)N[C@@H](Cc2ccccc2)C(N)=O)C(C)C)NC(=O)[C@H](Cc2c[nH]c4ccccc24)NC(=O)[C@H](CCCCN)NC(=O)[C@H](Cc2c[nH]cn2)NC(=O)[C@H]([C@@H](C)O)NC(=O)[C@H](CCC(=O)O)NC(=O)[C@H](CO)NC3=O)NC(=O)[C@H](CCCCN)NC(=O)[C@H](CC(=O)O)NC(=O)[C@H](CC(N)=O)NC(=O)[C@H](CC(=O)O)NC(=O)[C@@H]2CCCN2C1=O (H-DCLGFMRKCIPDNDKCCRPNLVCSETHKWCKYVF-NH2; disulfide 2-17, 9-23, 16-30) | > 5000 nM | 720 nM
4 | CC[C@H](C)[C@@H]1NC(=O)[C@@H]2CSSC[C@@H]3NC(=O)[C@H](C(C)C)NC(=O)[C@H](CC(C)C)NC(=O)[C@H](CC(N)=O)NC(=O)[C@@H]4CCCN4C(=O)[C@H](CCCNC(=N)N)NC(=O)[C@H](CSSC[C@H](NC(=O)[C@@H](N)CC(=O)O)C(=O)N[C@@H](CC(C)C)C(=O)NCC(=O)N[C@@H](Cc4ccccc4)C(=O)N[C@@H](CCSC)C(=O)N[C@@H](CCCNC(=N)N)C(=O)N[C@@H](CCCCN)C(=O)N2)NC(=O)[C@H](CSSC[C@@H](C(=O)N[C@@H](CCCCN)C(=O)N[C@@H](Cc2ccc(O)cc2)C(=O)N[C@H](C(=O)N[C@@H](Cc2ccccc2)C(N)=O)C(C)C)NC(=O)[C@H](Cc2c[nH]c4ccccc24)NC(=O)[C@H](CCCCN)NC(=O)[C@H](Cc2cccc4ccccc24)NC(=O)[C@H]([C@@H](C)O)NC(=O)[C@H](CCCNC(=N)N)NC(=O)[C@H](CO)NC3=O)NC(=O)[C@H](CCCCN)NC(=O)[C@H](CC(=O)O)NC(=O)[C@H](CC(N)=O)NC(=O)[C@H](CC(=O)O)NC(=O)[C@@H]2CCCN2C1=O (H-DCLGFMRKCIPDNDKCCRPNLVCSRT[1Nal]KWCKYVF-NH2; disulfide 2-17, 9-23, 16-30) | 900 nM | 250 nM
5 | CC[C@H](C)[C@@H]1NC(=O)[C@@H]2CSSC[C@@H]3NC(=O)[C@H](C(C)C)NC(=O)[C@H](CC(C)C)NC(=O)[C@H](CC(N)=O)NC(=O)[C@@H]4CCCN4C(=O)[C@H](CCCNC(=N)N)NC(=O)[C@H](CSSC[C@H](NC(=O)[C@@H](N)CC(=O)O)C(=O)N[C@@H](CC(C)C)C(=O)NCC(=O)N[C@@H](Cc4ccccc4)C(=O)N[C@@H](CCSC)C(=O)N[C@@H](CCCNC(=N)N)C(=O)N[C@@H](CCCCN)C(=O)N2)NC(=O)[C@H](CSSC[C@@H](C(=O)N[C@@H](CCCCN)C(=O)N[C@@H](Cc2ccc(O)cc2)C(=O)N[C@H](C(=O)N[C@@H](Cc2c[nH]c4ccccc24)C(N)=O)C(C)C)NC(=O)[C@H](Cc2c[nH]c4ccccc24)NC(=O)[C@H](CCCCN)NC(=O)[C@H](Cc2c[nH]cn2)NC(=O)[C@H]([C@@H](C)O)NC(=O)[C@H](CCCNC(=N)N)NC(=O)[C@H](CO)NC3=O)NC(=O)[C@H](CCCCN)NC(=O)[C@H](CC(=O)O)NC(=O)[C@H](CC(N)=O)NC(=O)[C@H](CC(=O)O)NC(=O)[C@@H]2CCCN2C1=O (H-DCLGFMRKCIPDNDKCCRPNLVCSRTHKWCKYVW-NH2; disulfide 2-17, 9-23, 16-30) | > 5000 nM | 270 nM
6 | CC[C@H](C)[C@@H]1NC(=O)[C@@H]2CSSC[C@@H]3NC(=O)[C@H](C(C)C)NC(=O)[C@H](CC(C)C)NC(=O)[C@H](CC(N)=O)NC(=O)[C@@H]4CCCN4C(=O)[C@H](CCCNC(=N)N)NC(=O)[C@H](CSSC[C@H](NC(=O)[C@@H](N)CC(=O)O)C(=O)N[C@@H](CC(C)C)C(=O)NCC(=O)N[C@@H](Cc4ccccc4)C(=O)N[C@@H](CCSC)C(=O)N[C@@H](CCCNC(=N)N)C(=O)N[C@@H](CCCCN)C(=O)N2)NC(=O)[C@H](CSSC[C@@H](C(=O)N[C@@H](CCC(=O)O)C(=O)N[C@@H](Cc2ccc(O)cc2)C(=O)N[C@H](C(=O)N[C@@H](Cc2ccccc2)C(N)=O)C(C)C)NC(=O)[C@H](Cc2c[nH]c4ccccc24)NC(=O)[C@H](CCCCN)NC(=O)[C@H](Cc2cnc[nH]2)NC(=O)[C@H]([C@@H](C)O)NC(=O)[C@H](CCCNC(=N)N)NC(=O)[C@H](CO)NC3=O)NC(=O)[C@H](CCCCN)NC(=O)[C@H](CC(=O)O)NC(=O)[C@H](CC(N)=O)NC(=O)[C@H](CC(=O)O)NC(=O)[C@@H]2CCCN2C1=O (H-DCLGFMRKCIPDNDKCCRPNLVCSRTHKWCEYVF-NH2; disulfide 2-17, 9-23, 16-30) | > 5000 nM | > 5000 nM
7 | CC[C@H](C)[C@@H]1NC(=O)[C@@H]2CSSC[C@@H]3NC(=O)[C@H](CCCCN)NC(=O)[C@H](CC(C)C)NC(=O)[C@H](CC(N)=O)NC(=O)[C@@H]4CCCN4C(=O)[C@H](CCCNC(=N)N)NC(=O)[C@H](CSSC[C@H](NC(=O)[C@@H](N)CC(=O)O)C(=O)N[C@@H](CC(C)C)C(=O)NCC(=O)N[C@@H](Cc4ccccc4)C(=O)N[C@@H](CCSC)C(=O)N[C@@H](CCCNC(=N)N)C(=O)N[C@@H](CCCCN)C(=O)N2)NC(=O)[C@H](CSSC[C@@H](C(=O)N[C@@H](CCCCN)C(=O)N[C@@H](Cc2ccc(O)cc2)C(=O)N[C@H](C(=O)N[C@@H](Cc2ccccc2)C(N)=O)C(C)C)NC(=O)[C@H](Cc2c[nH]c4ccccc24)NC(=O)[C@H](CCCCN)NC(=O)[C@H](Cc2cnc[nH]2)NC(=O)[C@H]([C@@H](C)O)NC(=O)[C@H](CCCNC(=N)N)NC(=O)[C@H](CO)NC3=O)NC(=O)[C@H](CCCCN)NC(=O)[C@H](CC(=O)O)NC(=O)[C@H](CC(N)=O)NC(=O)[C@H](CC(=O)O)NC(=O)[C@@H]2CCCN2C1=O (H-DCLGFMRKCIPDNDKCCRPNLKCSRTHKWCKYVF-NH2; disulfide 2-17, 9-23, 16-30) | > 5000 nM | 200 nM
8 | CC[C@H](C)[C@@H]1NC(=O)[C@@H]2CSSC[C@@H]3NC(=O)[C@H](C(C)C)NC(=O)[C@H](CC(C)C)NC(=O)[C@H](CC(N)=O)NC(=O)[C@@H]4CCCN4C(=O)[C@H](CCCNC(=N)N)NC(=O)[C@H](CSSC[C@H](NC(=O)[C@@H](N)CC(=O)O)C(=O)N[C@@H](CC(C)C)C(=O)NCC(=O)N[C@@H](Cc4ccccc4)C(=O)N[C@@H](Cc4cc5ccccc5[nH]4)C(=O)N[C@@H](CCCNC(=N)N)C(=O)N[C@@H](CCCCN)C(=O)N2)NC(=O)[C@H](CSSC[C@@H](C(=O)N[C@@H](CCCCN)C(=O)N[C@@H](Cc2ccc(O)cc2)C(=O)N[C@H](C(=O)N[C@@H](Cc2ccccc2)C(N)=O)C(C)C)NC(=O)[C@H](Cc2c[nH]c4ccccc24)NC(=O)[C@H](CCCCN)NC(=O)[C@H](Cc2cnc[nH]2)NC(=O)[C@H]([C@@H](C)O)NC(=O)[C@H](CCCNC(=N)N)NC(=O)[C@H](CO)NC3=O)NC(=O)[C@H](CCCCN)NC(=O)[C@H](CC(=O)O)NC(=O)[C@H](CC(N)=O)NC(=O)[C@H](CC(=O)O)NC(=O)[C@@H]2CCCN2C1=O | 3400 nM | 30 nM
